Article PMC3104004 (European Journal of Nuclear Medicine and Molecular Imaging, 2011)

Assays:
[1] = test system: kidney of PC-3-bearing mice; settings: PC-3-bearing athymic mice, 30 min after injection; ref 26 (Zheng et al.); cited from earlier work
PC-3 tumours = assay: Dynamic PET scanning with quantitative VOI analysis in PC-3 tumour-bearing mice; format: in vivo, male NMRI nu/nu mice; settings: tail vein injection 100 μl; last 10 min of 20 min scan; N = 3
Summary of the method: (§1)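 Male NMRI nu/nu mice, 6–7 weeks old, inoculated s.c. in the right shoulder with ~5×10^6 VCaP or PC-3 cells in PBS. Under isoflurane/oxygen, prone, on a microPET with a heating mat. Test tracer 100 μl (8.1–1.2 MBq) given by tail-vein cannula; dynamic full-body scan for 20 min from injection. Tumour VOIs drawn manually, averaged over two analysts. %ID/g = VOI activity/injected dose ×100; steady-state taken from last 10 min; median, IQR; Mann-Whitney U.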

[2] = test system: VCaP tumour and preselected organs; assay: Ex vivo biodistribution in VCaP tumour-bearing mice; set-up: species or system male NMRI nu/nu mice; settings: 30 min after injection, 100 μl iv
Summary of the method: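 Done after PET. VCaP-bearing mice killed 60 min after i.v. tail-vein 68Ga-labelled bombesin-analogue tracer (300 pmol, 1.5–0.5 MBq), or 30 min after 18F-choline tracer (100 μl, 8.1–1.2 MBq). Gamma-counted: tumour, liver, heart, blood, muscle, tail, kidneys, pancreas and colon. %ID/g corrected for activity left in the tail; mean ± SD, four mice per tracer; unpaired t-test.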

[3] = test system: human prostate VCaP xenografts; assay: Dynamic PET scanning with quantitative VOI analysis in VCaP tumour-bearing mice; format: in vivo, male NMRI nu/nu mice
Summary of the method: as §1

In the case of C[N+](C)([11CH3])CCO [^11C-choline], the kidney uptake [1] is given as 5.1 ± 1.8 %ID/g.
For C[N+](C)(C[18F])CCO [^18F-FCH, N-[^18F]-fluoromethyl-N-(2-hydroxyethyl)-N,N-dimethylammonium], the “PC-3 tumour uptake from PET (plateau phase)” value (PC-3 tumours) was 1.2 ± 0.3 %ID/g, the uptake in blood ([2]; VCaP-bearing mice, N = 4) was 0.8 ± 0.1 %ID/g tissue and the uptake in heart ([2]; VCaP-bearing mice, N = 4) was 4.7 ± 0.5 %ID/g tissue. It also gave an uptake in kidneys ([2]; VCaP-bearing mice, N = 4) of 35.7 ± 4.1 %ID/g, an uptake in liver ([2]; VCaP-bearing mice, N = 4) of 13.0 ± 1.7 %ID/g tissue and an uptake in muscle ([2]; VCaP-bearing mice, N = 4) of 0.9 ± 0.2 %ID/g tissue. The “uptake in pancreas (GRPR-positive)” value ([2]; VCaP-bearing mice, N = 4) was 3.6 ± 1.0 %ID/g, the “VCaP tumour uptake (biodistribution)” value ([2]; ex vivo counting) was 2.1 ± 0.4 %ID/g and the “time at which tumour uptake reached a plateau phase” value ([3]; dynamic PET, VCaP tumour, after injection) was “less than 10 min”. The “VCaP tumour uptake determined from PET at steady-state (plateau phase)” value ([3]; tail vein injection 100 μl, 8.1–1.2 MBq, 10–20 min after injection, N = 8) was 1.6 ± 0.5 %ID/g.
